Reference: paper PMC7499187 (CPT: Pharmacometrics & Systems Pharmacology, 2020)
“And” between values parts separate entries of the source, which are not always exact repeats. Equal values may be shown once. Read-outs that look alike come from different tables or passages of the source.

Tests used:
[1] = cited from earlier work
[2] = cited from earlier work; remark: listed apart in the source
[3] = Simulated Day 1 and steady-state exposures in MONARCH 2; type: in vivo, human; conditions: MONARCH 2 and MONARCH 3, simulated exposures
Summary of the method: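 Breast cancer patients on endocrine therapy were grouped as East Asian (Japanese, Korean, Taiwanese) or non-East Asian. Each patient's post hoc parameters came from a mechanistic NONMEM model, with dosage averaged over the study. Simulations covered cycle 1 day 1 after the starting dose (150 or 200 mg) and steady state after 56 days of 12-hourly dosing. Read-outs were geometric mean (%CV) Cmax, Cmin and dosing-interval AUC for parent, M2, M20 and total actives.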

[4] = Semimechanistic population PK model; type: in vivo, human; conditions: for Absorption lag time / CLint to form M2 in liver / CLint to form M20 in liver / Central volume / Fraction of Fa absorbed via transit compartment / Fraction of dose entering gut compartment, Fa / MTT / Maximum rate of absorption, ka,max / Peripheral volume / Rate constant for formation of M2 from gut / Rate constant for formation of M20 from gut / Zero-order absorption duration / Diarrhea effect on Fa / Km / CLint of M2 in liver / CLint of M20 in liver: final population model; for Km: Km for saturable absorption
[5] = type: in vivo, human; conditions: geometric mean (%CV)
Summary of the method: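 Semimechanistic nonlinear mixed-effect population PK model with gut and hepatic CYP3A metabolism and a well-stirred liver model. Individual post hoc parameters simulated single oral doses (200 mg; cycle 1 day 1 starting 150 or 200 mg). Parent AUC0−∞ = Dose×F/CL. […] Cmax was taken from predicted profiles. Results are geometric mean (%CV).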

[6] = Noncompartmental analysis of absolute bioavailability study JPBS; type: in vivo, human
[7] = coadministration with clarithromycin (CYP3A inhibitor)
[8] = coadministration with rifampicin (CYP3A inducer)
[9] = Healthy subjects, 200 mg single oral dose, N = 65
[10] = JPBL (patients), 150 mg single oral dose, N = 326
[11] = JPBL (patients), 200 mg single oral dose, N = 142
[12] = JPBN (patients), 200 mg single oral dose, N = 132
[13] = Patients, 200 mg single oral dose, N = 421
[14] = NCA (200 mg), JPBS healthy subjects N = 8, geometric mean (%CV)

## CCN1CCN(Cc2ccc(Nc3ncc(F)c(-c4cc(F)c5nc(C)n(C(C)C)c5c4)n3)nc2)CC1 [Abemaciclib]
[1]; [7]
  increase of abemaciclib AUC: 237%
  increase of abemaciclib Cmax: 30%
[1]; [8]
  reduction of abemaciclib area under the curve (AUC): 95%
  reduction of abemaciclib maximum plasma concentration (Cmax): 92%
[2]
  parent drug renally excreted: 3%
[2]; in patients
  mean terminal elimination half-life: approximately 24 hours
[2]; phase I cancer patient population
  median time to maximum plasma concentration: approximately 8 hours
[3]
  effect of East Asian ethnicity on abemaciclib PK: no effect
[4]; adults
  effect of body weight on abemaciclib exposure: no clinically significant effect
[4]; crossover food effect study
  difference in absorption parameters between the fasted state, a standard meal, and a high-fat meal: no significant difference
[4]; Bootstrap median (95% CI)
  Absorption lag time: 1.76 (1.69–1.80) h
  CLint to form M2 in liver: 235 (199–284) L/h
  CLint to form M20 in liver: 700 (627–775) L/h
  Central volume: 604 (563–635) L
  Fraction of Fa absorbed via transit compartment: 0.479 (0.453–0.507)
  Fraction of dose entering gut compartment, Fa: 0.882 (0.874–0.890)
  MTT: 1.52 (1.43–1.62) h
  Maximum rate of absorption, ka,max: 97.6 (85.0–111) µmol/h
  Peripheral volume: 152 (132–184) L
  Rate constant for formation of M2 from gut: 0.401 (0.366–0.432) /h
  Rate constant for formation of M20 from gut: 0.306 (0.276–0.339) /h
  Zero-order absorption duration: 3.04 (2.52–3.84) h
[4]; Bootstrap median (95% CI), logit parameter
  Diarrhea effect on Fa: −0.0079 (−1.29, 2.65 × 10^−7)
[4]; Estimate (%SEE)
  Absorption lag time: 1.74 h and 1.74 (0.538) h
  CLint to form M2 in liver: 280 (0.436) L/h
  CLint to form M20 in liver: 705 (0.421) L/h
  Central volume: 588 (2.81) L
  Fraction of Fa absorbed via transit compartment: 0.458 (0.336)
  Fraction of dose entering gut compartment, Fa: 0.868 (0.0583)
  MTT: 1.44 h and 1.44 (3.68) h
  Maximum rate of absorption, ka,max: 91.1 µmol/h and 91.1 (3.96) µmol/h
  Peripheral volume: 159 (0.421) L
  Rate constant for formation of M2 from gut: 0.361 (0.479) /h
  Rate constant for formation of M20 from gut: 0.284 (0.468) /h
  Zero-order absorption duration: 3.18 h and 3.18 (10.3) h
[4]; Estimate (%SEE), on the logit parameter for Fa
  Diarrhea effect on Fa: −0.417 (7.99)
[4]; human, plasma, oral
  clearance: 380 mL/min
[4]; human, plasma, oral, Bootstrap median (95% CI)
  Km: 51.8 µM
[4]; human, plasma, oral, Estimate (%SEE)
  Km: 52.7 µM
[4]; in the absence of drug, metabolism-susceptible pathway
  intrinsic ka (absorption rate constant): 1.73 h⁻¹
[4]; in vivo
  absorbed amount absorbed via the zero-order route: 54.2%
  dose either not absorbed or lost as other metabolites: 13.2%
  total administered dose absorbed either as abemaciclib, M2, or M20: 86.8%
  typical total CLint of unbound abemaciclib that resulted in formation of M2 and M20: 985 L/h
[4]; saturable absorption from final transit compartment
  amount that results in half maximal absorption rate: 27 mg
[4]; saturable absorption from final transit compartment to liver
  typical ka,max: 46.2 mg/h
[5]; [9]
  Hepatic clearance: 23.8 (30.3) L/h
[5]; [10]
  Hepatic clearance: 25.1 (21) L/h
[5]; [11]
  Hepatic clearance: 26 (25.7) L/h
[5]; [12]
  Hepatic clearance: 24.3 (24.9) L/h
[5]; [13]
  Hepatic clearance: 21.8 (39.8) L/h
[6]; [14]
  Hepatic clearance: 24.0 (27) L/h
[6]; human, plasma, oral, 200 mg
  AUC(0-inf): 3730 ng·h/mL
  Cmax: 114 ng/mL
  bioavailability: 44.8%

## Cc1nc2c(F)cc(-c3nc(Nc4ccc(CN5CCNCC5)cn4)ncc3F)cc2n1C(C)C [M2]
[4]; Bootstrap median (95% CI)
  CLint of M2 in liver: 241 (218–271) L/h
[4]; Estimate (%SEE)
  CLint of M2 in liver: 254 (2.06) L/h
[5]; [9]
  AUC0−∞: 1690 (39.9) ng·h/mL
  Apparent hepatic clearance: 22.9 (28.4) L/h
  Cmax: 28.8 (36.1) ng/mL
  Half-life: 21.2 (25.8) h
[5]; [10]
  AUC0−∞: 1640 (70.2) ng·h/mL
  Apparent hepatic clearance: 18.3 (49.9) L/h
  Cmax: 33.6 (70.4) ng/mL
  Half-life: 17.2 (65.1) h
[5]; [11]
  AUC0−∞: 1820 (72) ng·h/mL
  Apparent hepatic clearance: 20.9 (48.1) L/h
  Cmax: 40.2 (73.9) ng/mL
  Half-life: 16 (73.6) h
[5]; [12]
  AUC0−∞: 1620 (55.0) ng·h/mL
  Apparent hepatic clearance: 23.9 (35.3) L/h
  Cmax: 26.9 (54.7) ng/mL
  Half-life: 21.3 (73.5) h
[5]; [13]
  AUC0−∞: 1790 (71.6) ng·h/mL
  Apparent hepatic clearance: 21.5 (54.3) L/h
  Cmax: 30.3 (75.7) ng/mL
  Half-life: 19.3 (65.4) h
[6]; [14]
  AUC0−∞: 1450 (19) ng·h/mL
  Cmax: 31.7 (22) ng/mL
  Half-life: 72.6 (23) h

## CCN1CCN(Cc2ccc(Nc3ncc(F)c(-c4cc(F)c5nc(CO)n(C(C)C)c5c4)n3)nc2)CC1 [M20]
[4]; Bootstrap median (95% CI)
  CLint of M20 in liver: 454 (417–489) L/h
[4]; Estimate (%SEE)
  CLint of M20 in liver: 431 (2.00) L/h
[5]; [9]
  AUC0−∞: 3450 (34.4) ng·h/mL
  Apparent hepatic clearance: 23.9 (23.7) L/h
  Cmax: 49.1 (32.5) ng/mL
  Half-life: 20.3 (21.3) h
[5]; [10]
  AUC0−∞: 2870 (69.6) ng·h/mL
  Apparent hepatic clearance: 22.5 (44.3) L/h
  Cmax: 59.3 (78.7) ng/mL
  Half-life: 14 (62.5) h
[5]; [11]
  AUC0−∞: 3020 (72.8) ng·h/mL
  Apparent hepatic clearance: 25.8 (43.3) L/h
  Cmax: 66.1 (82.8) ng/mL
  Half-life: 13 (70.1) h
[5]; [12]
  AUC0−∞: 2750 (55.0) ng·h/mL
  Apparent hepatic clearance: 26.2 (33.5) L/h
  Cmax: 39.4 (56.0) ng/mL
  Half-life: 19.4 (72.7) h
[5]; [13]
  AUC0−∞: 3240 (74.7) ng·h/mL
  Apparent hepatic clearance: 23.7 (52.1) L/h
  Cmax: 48.8 (83.0) ng/mL
  Half-life: 17.5 (62.5) h
[6]; [14]
  AUC0−∞: 3260 (26) ng·h/mL
  Cmax: 55.7 (26) ng/mL
  Half-life: 35.3 (16) h
